Test results taken from ChEMBL document CHEMBL4190262, “Tuning of β-glucosidase and α-galactosidase inhibition by generation and in situ screening of a library of pyrrolidine-triazole hybrid molecules” (Eur J Med Chem, 2017).
Active and inactive are the calls of the source. The calls are words filed in the database; no cut-off is given here.

Columns and labels:
Aspergillus niger = test: Inhibition of Aspergillus niger amyloglucosidase at 1 mM using p-nitrophenyl glycopyranoside preincubated for 5 mins followed by substrate addition measured after 20 mins by visible absorption spectroscopic method relative to control
Summary of the method: (§1)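 Test compound at 1 mM in well. Mix: 0.01–0.5 units/mL enzyme plus 10 mM p-nitrophenyl glycopyranoside (aqueous solution), buffered to the enzyme's optimal pH. Enzyme and inhibitor preincubated 5 min at rt. Substrate then added and incubated 20 min at 37 °C. Stopped with sodium borate (pH 9.8). p-Nitrophenolate read at 405 nm. Duplicates averaged.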

[1] = molecular target: T1, Alpha-mannosidase (Canavalia ensiformis) (UniProt C0HJB3); test: Inhibition of jack bean alpha-mannosidase at 1 mM using p-nitrophenyl glycopyranoside preincubated for 5 mins followed by substrate addition measured after 20 mins by visible absorption spectroscopic method relative to control; summary of the method: as §1
T1 sequence (whole entry): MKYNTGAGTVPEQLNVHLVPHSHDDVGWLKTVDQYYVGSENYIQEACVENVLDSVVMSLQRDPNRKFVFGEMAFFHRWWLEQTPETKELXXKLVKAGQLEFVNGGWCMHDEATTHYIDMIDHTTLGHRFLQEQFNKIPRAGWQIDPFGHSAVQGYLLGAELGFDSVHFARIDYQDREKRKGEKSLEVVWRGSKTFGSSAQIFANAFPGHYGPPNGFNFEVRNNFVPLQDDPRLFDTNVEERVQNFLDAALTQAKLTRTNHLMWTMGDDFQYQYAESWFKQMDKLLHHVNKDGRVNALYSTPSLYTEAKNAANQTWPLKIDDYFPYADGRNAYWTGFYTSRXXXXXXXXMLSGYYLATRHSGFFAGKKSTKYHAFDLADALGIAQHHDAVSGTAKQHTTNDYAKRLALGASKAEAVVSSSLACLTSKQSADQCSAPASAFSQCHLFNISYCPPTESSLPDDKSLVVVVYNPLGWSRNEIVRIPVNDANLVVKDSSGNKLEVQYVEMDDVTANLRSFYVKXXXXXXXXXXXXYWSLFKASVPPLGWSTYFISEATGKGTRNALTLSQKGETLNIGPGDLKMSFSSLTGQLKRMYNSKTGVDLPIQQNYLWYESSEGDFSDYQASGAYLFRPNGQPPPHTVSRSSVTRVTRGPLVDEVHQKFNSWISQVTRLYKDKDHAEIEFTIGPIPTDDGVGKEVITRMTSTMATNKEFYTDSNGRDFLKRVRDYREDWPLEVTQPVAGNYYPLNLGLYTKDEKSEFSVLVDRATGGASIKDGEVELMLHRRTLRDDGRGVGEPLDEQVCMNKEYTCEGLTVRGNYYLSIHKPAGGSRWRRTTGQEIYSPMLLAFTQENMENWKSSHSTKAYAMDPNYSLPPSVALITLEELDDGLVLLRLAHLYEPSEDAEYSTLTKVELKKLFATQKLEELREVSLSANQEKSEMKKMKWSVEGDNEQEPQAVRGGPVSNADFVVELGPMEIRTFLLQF

Oryza sativa = test: Inhibition of rice alpha-glucosidase at 1 mM using p-nitrophenyl glycopyranoside preincubated for 5 mins followed by substrate addition measured after 20 mins by visible absorption spectroscopic method relative to control; summary of the method: as §1
Canavalia ensiformis = test: Inhibition of jack bean beta-N-acetylglucosaminidase at 1 mM using p-nitrophenyl glycopyranoside preincubated for 5 mins followed by substrate addition measured after 20 mins by visible absorption spectroscopic method relative to control; summary of the method: as §1
[2] = Inhibition of bovine kidney alpha-L-fucosidase using p-nitrophenyl glycopyranoside preincubated for 5 mins followed by substrate addition measured after 20 mins by visible absorption spectroscopic method; design: species or system Bos taurus
[3] = molecular target: Beta-galactosidase (Escherichia coli) (UniProt Q8VNN2); test: Inhibition of Escherichia coli beta-galactosidase at 1 mM using p-nitrophenyl glycopyranoside preincubated for 5 mins followed by substrate addition measured after 20 mins by visible absorption spectroscopic method relative to control; summary of the method: as §1
Prunus dulcis = test: Inhibition of almond beta-glucosidase at 1 mM using p-nitrophenyl glycopyranoside preincubated for 5 mins followed by substrate addition measured after 20 mins by visible absorption spectroscopic method relative to control; summary of the method: as §1
Cornu aspersum = test: Inhibition of snail beta-mannosidase at 1 mM using p-nitrophenyl glycopyranoside preincubated for 5 mins followed by substrate addition measured after 20 mins by visible absorption spectroscopic method relative to control; summary of the method: as §1
Bos taurus = species: Bos taurus; test: Inhibition of bovine kidney alpha-L-fucosidase at 1 mM using p-nitrophenyl glycopyranoside preincubated for 5 mins followed by substrate addition measured after 20 mins by visible absorption spectroscopic method relative to control; summary of the method: as §1
[4] = molecular target: Alpha-galactosidase (Coffea arabica) (UniProt Q42656); test: Inhibition of coffee beans alpha-galactosidase at 1 mM using p-nitrophenyl glycopyranoside preincubated for 5 mins followed by substrate addition measured after 20 mins by visible absorption spectroscopic method relative to control; summary of the method: as §1
[5] = molecular target: T2, Beta-galactosidase (Aspergillus oryzae) (UniProt B7VU80); test: Inhibition of Aspergillus oryzae beta-galactosidase at 1 mM using p-nitrophenyl glycopyranoside preincubated for 5 mins followed by substrate addition measured after 20 mins by visible absorption spectroscopic method relative to control; summary of the method: as §1
T2 sequence (whole entry): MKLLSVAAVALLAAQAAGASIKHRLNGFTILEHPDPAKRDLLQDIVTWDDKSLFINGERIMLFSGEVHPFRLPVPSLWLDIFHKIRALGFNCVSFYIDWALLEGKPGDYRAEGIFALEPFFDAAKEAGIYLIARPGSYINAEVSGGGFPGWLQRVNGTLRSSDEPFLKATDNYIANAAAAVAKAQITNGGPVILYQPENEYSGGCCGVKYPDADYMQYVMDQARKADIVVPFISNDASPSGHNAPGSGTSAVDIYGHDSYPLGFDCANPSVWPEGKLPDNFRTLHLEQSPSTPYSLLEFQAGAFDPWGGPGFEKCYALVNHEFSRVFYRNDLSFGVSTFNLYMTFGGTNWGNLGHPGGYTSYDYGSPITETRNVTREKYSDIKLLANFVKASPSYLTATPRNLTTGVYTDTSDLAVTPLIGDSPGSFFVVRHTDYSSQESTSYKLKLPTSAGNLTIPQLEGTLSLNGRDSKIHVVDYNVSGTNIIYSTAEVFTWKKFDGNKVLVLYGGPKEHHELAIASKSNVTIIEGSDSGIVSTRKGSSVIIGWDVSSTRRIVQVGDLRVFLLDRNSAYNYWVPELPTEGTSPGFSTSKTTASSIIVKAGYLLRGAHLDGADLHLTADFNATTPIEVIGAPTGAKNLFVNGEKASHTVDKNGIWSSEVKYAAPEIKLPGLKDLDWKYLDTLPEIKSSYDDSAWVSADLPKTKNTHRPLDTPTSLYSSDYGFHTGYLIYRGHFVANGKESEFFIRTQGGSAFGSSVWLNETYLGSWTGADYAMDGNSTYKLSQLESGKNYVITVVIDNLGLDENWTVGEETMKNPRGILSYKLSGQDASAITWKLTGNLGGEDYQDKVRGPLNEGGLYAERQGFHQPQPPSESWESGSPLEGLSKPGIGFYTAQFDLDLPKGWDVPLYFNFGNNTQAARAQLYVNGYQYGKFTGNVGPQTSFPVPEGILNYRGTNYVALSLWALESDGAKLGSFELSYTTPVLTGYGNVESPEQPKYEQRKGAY

Saccharomyces cerevisiae = test: Inhibition of yeast alpha glucosidase at 1 mM using p-nitrophenyl glycopyranoside preincubated for 5 mins followed by substrate addition measured after 20 mins by visible absorption spectroscopic method relative to control; summary of the method: as §1

Sequence of Beta-galactosidase (Escherichia coli) (Q8VNN2 whole entry, looked up): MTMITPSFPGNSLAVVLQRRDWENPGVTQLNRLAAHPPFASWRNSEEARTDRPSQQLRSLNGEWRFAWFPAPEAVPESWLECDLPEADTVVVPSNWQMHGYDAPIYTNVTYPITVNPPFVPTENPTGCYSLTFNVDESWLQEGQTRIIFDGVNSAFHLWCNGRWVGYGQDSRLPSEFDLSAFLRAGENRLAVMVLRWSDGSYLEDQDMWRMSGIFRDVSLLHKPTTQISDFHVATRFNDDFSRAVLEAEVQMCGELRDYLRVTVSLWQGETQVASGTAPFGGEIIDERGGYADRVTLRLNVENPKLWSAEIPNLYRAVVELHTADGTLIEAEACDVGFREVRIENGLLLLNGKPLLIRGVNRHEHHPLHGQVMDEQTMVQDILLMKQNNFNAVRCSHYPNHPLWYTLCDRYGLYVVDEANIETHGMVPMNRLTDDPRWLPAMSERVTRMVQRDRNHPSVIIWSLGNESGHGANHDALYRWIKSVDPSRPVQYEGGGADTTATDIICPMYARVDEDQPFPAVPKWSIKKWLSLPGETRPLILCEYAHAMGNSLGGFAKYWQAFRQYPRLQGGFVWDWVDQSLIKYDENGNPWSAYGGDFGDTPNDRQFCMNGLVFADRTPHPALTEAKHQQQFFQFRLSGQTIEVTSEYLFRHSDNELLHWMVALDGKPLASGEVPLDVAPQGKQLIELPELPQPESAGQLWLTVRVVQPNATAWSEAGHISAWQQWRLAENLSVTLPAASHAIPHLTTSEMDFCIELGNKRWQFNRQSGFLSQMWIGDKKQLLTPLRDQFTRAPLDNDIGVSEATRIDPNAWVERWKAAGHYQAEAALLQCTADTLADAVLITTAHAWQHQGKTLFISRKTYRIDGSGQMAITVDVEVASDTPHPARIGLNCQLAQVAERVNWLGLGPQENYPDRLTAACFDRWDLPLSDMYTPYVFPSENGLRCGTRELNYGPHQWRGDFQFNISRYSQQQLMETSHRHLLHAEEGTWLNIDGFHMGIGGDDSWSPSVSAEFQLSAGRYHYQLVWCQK
Sequence of Alpha-galactosidase (Coffea arabica) (Q42656 16-378 limits assumed): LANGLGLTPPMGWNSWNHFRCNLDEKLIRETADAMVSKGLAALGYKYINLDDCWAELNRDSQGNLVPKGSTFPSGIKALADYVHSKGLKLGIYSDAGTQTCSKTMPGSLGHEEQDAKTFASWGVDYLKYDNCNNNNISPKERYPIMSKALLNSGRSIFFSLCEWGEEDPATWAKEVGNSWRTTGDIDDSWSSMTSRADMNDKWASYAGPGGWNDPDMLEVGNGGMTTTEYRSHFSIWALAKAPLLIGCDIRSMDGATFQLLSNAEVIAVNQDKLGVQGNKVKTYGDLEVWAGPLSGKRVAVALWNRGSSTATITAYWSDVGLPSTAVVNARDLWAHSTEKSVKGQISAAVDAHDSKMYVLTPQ

- inhibition (Aspergillus niger): inactive
- inhibition [1]: inactive
- inhibition (Oryza sativa): inactive
- inhibition (Canavalia ensiformis): inactive
- IC50 [2]: 168 µM
- inhibition [3]: inactive
- inhibition (Prunus dulcis): inactive
- inhibition (Cornu aspersum): inactive
- inhibition (Bos taurus): 84%
- inhibition [4]: inactive
- inhibition [5]: inactive
- inhibition (Saccharomyces cerevisiae): inactive
SMILES: O[C@@H]1[C@H](O)CN[C@@H]1c1cn(Cc2ccccc2)nn1
